Test: Toxicity liver stage against HepG2, at 10uM
Type: cell-based
Design: test concentration 10 uM, cell line HepG2-A16-CD81EGFP
Conditions: human, HepG2-A16-CD81EGFP cells; read-out: INHIBITION
Procedure, shortened: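 Uninfected HepG2-A16-CD81EGFP cells, 3 × 10^3 per well, 1536-well, plated on prespotted compound at 10 μM final, parasite-free screening media added to match infected plates; puromycin 10 μM positive, DMSO 0.5% negative; run in parallel with 48 h PbLuc assay at 37 °C, 5% CO2; viability by CellTiter-Glo luminescence, normalized to controls.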

Row | SMILES | cytotoxicity at 10 µM
1 | O=C(Nc1ccc(CCN2CCOCC2)cc1)C1CCC1 | -9.95%
2 | CC1Cc2cc(-c3cncn3CC(=O)NC(C)(C)C)ccc2N1C (configuration not stated) | -40.5%
3 | Cc1cc(C(=O)NCCc2c(C)nn(C)c2C)nc(N2CCCCC2)n1 | -16%
4 | CCN(CC)C(=O)CN1CCc2c(nc(C3CCNCC3)nc2NC)C1 | 5.07%
5 | COC(=O)c1cccc(C(=O)NCc2ccc3c(c2)CCCN3C)c1 | -11.7%
6 | Cn1c(=O)[nH]c(=O)n2c(CC(=O)Nc3ccccc3)cnc12 | 5.81%
7 | O=C1CC2(CCN(C(=O)c3ccccn3)C2)Nc2ccccc2N1 (configuration not stated) | 10.9%
8 | Cc1cc2[nH]c(=O)oc2cc1S(=O)(=O)N1CCCC(N(C)C)CC1 (configuration not stated) | 0.74%
9 | Oc1ccc(Br)c(CNc2cccc(-c3nnc[nH]3)c2)c1 | -38.9%
10 | CCn1cc(CN2CCC(c3nnc(CN(C)C)n3CC)CC2)cn1 | -22.3%
11 | CCOCC(=O)NC(C)c1cc(C)ccc1C (configuration not stated) | 5.6%
12 | N#Cc1cccc(CS(=O)(=O)NCC(O)Cc2ccccc2)c1 (configuration not stated) | 2.99%
13 | COCCN1CCN(S(C)(=O)=O)Cc2ccc(C)nc21 | -5.06%
14 | CSc1ccc(-c2cc(CN)nc3ccnn23)cc1 | -7.5%
15 | Cn1cnnc1CN1CCC2(CCCN(C3CCCC3)C2=O)C1 (configuration not stated) | -133%
16 | COCCN1C[C@H]2CCN(C(=O)c3cc(C)on3)CC[C@H]2S1(=O)=O | -1.69%
17 | c1ccc2sc(N3CCCC(Cn4cncn4)C3)nc2c1 (configuration not stated) | -40.1%
18 | CN(C)C(=O)CN1CCc2ncnc(NC3CCC3)c2CC1 | -94.4%
19 | Cc1cc(C)n(CC2CN(Cc3cccc(C#N)c3)CCO2)n1 (configuration not stated) | -3.46%
20 | c1ccc(-c2noc(CNC3CCc4ncnn4C3)n2)nc1 (configuration not stated) | -11.7%
21 | O=c1cc(CN2CCCCC2c2cccc(F)c2)[nH]c2ncnn12 (configuration not stated) | -3.46%

Row | SMILES | cytotoxicity at 10 µM
22 | CC1CN(CC(=O)NCCc2ccncc2)Cc2ccccc2O1 (configuration not stated) | -0.369%
23 | CN1CCCC[C@@H]2[C@H]1[C@@H](c1ccccc1)CCN2S(=O)(=O)N1CCCC1 | -1.03%
24 | CC/C=C(\C)CN1CCC(CNC(=O)c2ccc(=O)[nH]c2)CC1 | 8.06%
25 | CC(=O)N1CCN([C@@H]2CN(C(=O)c3ccccc3)C[C@H]2O)CC1 | -4.8%
26 | COCc1nnc(-c2cccc(C(=O)OC(C)C)c2)o1 | -21.8%
27 | Cc1ccc(-c2cc(C3=NC(=CN4CCN(C)CC4)NO3)[nH]n2)s1 | -9.45%
28 | COCCCN(C)c1ncccc1I | 2.28%
29 | Cc1nn(C)c2nc(N3CCC(C(O)c4nccn4C)CC3)sc12 (configuration not stated) | 0.79%
30 | COCCN1CCCn2c(nc(Cn3cncn3)cc2=O)C1 | 3.39%
31 | O=C(CNc1cc(-n2cnnn2)ccc1F)Nc1cc(F)ccc1F | -4.09%
32 | Cn1c(=O)[nH]c2cc(C(=O)OCC(F)F)ccc21 | -17.3%
33 | O=C(NCCc1cnccn1)C1(N2CCCCC2)Cc2ccccc2C1 | -7.82%
34 | Cc1ccccc1CNc1ccccc1OCC(=O)N1CCOCC1 | -2.38%
35 | COc1ccc2[nH]c3c(c2c1)CN(c1cc(NCCO)nc(N)n1)CC3 | 8.75%
36 | NC(=O)N1Cc2nccn2CC(Cn2ncccc2=O)C1 (configuration not stated) | 3.19%
37 | Cc1csc(CN(C)CCOc2ccccc2)n1 | -3.18%
38 | O=C1Nc2ccccc2C1C1CCN(C(=O)C2CC2)CC1 (configuration not stated) | -1.24%
39 | Cc1nc(N2CCC3(CCCN(CCO)C3=O)C2)c2sccc2n1 (configuration not stated) | -0.456%
40 | COCC(NC(=O)c1cc[nH]n1)c1cccc(C(F)(F)F)c1 (configuration not stated) | -10.7%
41 | OCC(O)CSCc1cn(-c2ccc(Cl)cc2)nn1 (configuration not stated) | 3.2%
42 | Cn1cc(N2CCCC(Nc3ccc4c(c3)CCC(=O)N4)C2=O)cn1 (configuration not stated) | -1.56%

Row | SMILES | cytotoxicity at 10 µM
43 | NC(=O)C1CCN(CC(=O)N(Cc2ccccc2)Cc2nccs2)CC1 | -5.08%
44 | Cc1ccc(CN2Cc3c(cnn3C)C(COCC3CC3)C2)s1 (configuration not stated) | 3.91%
45 | CC(=O)N1CCC(NC2(Cc3cc(CC(C)C)on3)COC2)CC1 | 2.8%
46 | CC(=O)NCCNC(=O)c1cnc2c(c1)nc(-c1ccccc1Cl)n2C | 4.99%
47 | CC(C)Cc1nc(C[S+]([O-])CC(=O)NCc2ccccc2)no1 (configuration not stated) | -6.45%
48 | Cc1ncsc1CCC(=O)NC1CCN(c2ccc(Cl)nn2)CC1 | -2.5%
49 | NC(=O)CN(Cc1ncc(-c2ccccc2)o1)C1CCCC1 | -4.3%
50 | CCc1nc(C2CCCN2C(=O)c2c[nH]c(C)n2)no1 (configuration not stated) | -0.674%
51 | Cc1[nH]ccc1C(=O)N[C@H]1CN(S(C)(=O)=O)C[C@@H]1C1CC1 | 3.28%
52 | O=C1CCCN1CCc1noc(-c2ccsc2)n1 | 8.35%
53 | CCc1nccn1-c1cccc(C2CCCN2S(=O)(=O)N(C)C)n1 (configuration not stated) | -9.85%
54 | N#Cc1cnc2c(F)cc(F)cc2c1NC1CCN(CC(N)=O)CC1 | -2.89%
55 | Cc1ccc(C(C(=O)N2CC(c3ccccn3)C2)N(C)C)cc1 (configuration not stated) | -9.82%
56 | CN(C)CCNC(=O)c1ccc2ccc(N(C)CC3CC3)n2c1 | -2.69%
57 | COc1ccc2c(c1)OC1(CCN(Cc3ccccc3C)CC1)CC2=O | 6.52%
58 | c1cncc(COCC2CN(Cc3ccncc3)Cc3ccnn3C2)c1 (configuration not stated) | -135%
59 | CCn1nc(C)c(CN(CCOC)C(=O)c2cnc(C)nc2O)c1C | -2.27%
60 | CCOCC1CCN(C(=O)C(c2ccccc2F)N(C)C)CC1 (configuration not stated) | 5.06%
61 | CN(C)S(=O)(=O)N1CC(c2nc(-c3ccsc3)no2)C1 | -6.6%
62 | CN1CCC2(CC1)C(=O)N(c1cccnc1)c1ccc(F)cc12 | 3.65%
63 | CC(C)N1CCCC(C(=O)NCc2noc(Cc3ccccc3)n2)C1 (configuration not stated) | -1.49%

Row | SMILES | cytotoxicity at 10 µM
64 | O=C(CC1CC1)NC[C@]12COC[C@H]1CN(c1ncc(F)cn1)C2 | -141%
65 | Cc1ccc(C(=O)NS(=O)(=O)c2cc(F)ccc2F)c(=O)[nH]1 | -1.73%
66 | CCN1CCCC(C)(C(=O)NCc2nccn2Cc2ccccc2)C1 (configuration not stated) | 4.69%
67 | Cc1cccc(C2CCCN(C(=O)c3ccncc3)C2)n1 (configuration not stated) | 2.97%
68 | O=C(N1CCOCC1)N1CCN(CC(O)c2ccc(F)cc2)CC1 (configuration not stated) | -2.42%
69 | O=C(O)c1c(NC2CCC2)ncc2c1CCN(C1CCOC1)C2 (configuration not stated) | 11.4%
70 | Cc1ccccc1CN(C)C(C(N)=O)c1ccccc1 (configuration not stated) | 13.1%
71 | COCC[C@]1(O)CCN(C(=O)CCc2cnn(C)c2)C[C@H]1C | 1.72%
72 | Cc1nc(N2CCOCC2)sc1C(=O)NCC(C)(C)N1CCCCC1 | 5.7%
73 | CN1C[C@@H](NC(=O)C2CC2)C[C@H]1c1nc(-c2cnccn2)no1 | 0.611%
74 | Cc1cccc(C2(NC(=O)CCN3C(=O)CCC3=O)CCCC2)c1 | -17.4%
75 | COc1cccc(SCCCn2cnc3c(N)ncnc32)c1 | 11.7%
76 | COCCc1noc(-c2cn(CCc3ccccc3)nn2)n1 | -2.56%
77 | CCNc1cc2c(nn1)CCN(C(=O)c1cc3c(s1)CCOC3)C2 | -8.51%
78 | CC(NC(=O)c1cc2n(n1)CCCN(C(C)C)C2)c1cn2ccsc2n1 (configuration not stated) | -3.39%
79 | COc1cc(NCC(O)CN2CCCCCC2)ncn1 (configuration not stated) | 2.8%
80 | CC(NC(=O)CCC1CCCCC1)c1nnc2n1CCC2 (configuration not stated) | -27.1%
81 | c1cncc(COC[C@H]2CC[C@H]3[C@H](CCN3Cc3nccs3)O2)c1 | -69.6%
82 | COCCN1C[C@@H]2CCCO[C@@H]2[C@H](NC(=O)c2cnccn2)C1 | 0.766%
